TAAR1 ag: human TAAR1 agonism | 360,000 tested, 0.99% active | CHO RD-HGA16 TAAR1, Fluo-8 calcium fluorescence; vehicle wells 0%, saturating PEA agonist 100% | activation, % at 3 µM | Q96RJ0 | AID 624467;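 active = activation above the mean activation of all test compounds in the run plus 3 SD, cut at about 38% in these data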
Target sequence (Q96RJ0 whole entry, looked up): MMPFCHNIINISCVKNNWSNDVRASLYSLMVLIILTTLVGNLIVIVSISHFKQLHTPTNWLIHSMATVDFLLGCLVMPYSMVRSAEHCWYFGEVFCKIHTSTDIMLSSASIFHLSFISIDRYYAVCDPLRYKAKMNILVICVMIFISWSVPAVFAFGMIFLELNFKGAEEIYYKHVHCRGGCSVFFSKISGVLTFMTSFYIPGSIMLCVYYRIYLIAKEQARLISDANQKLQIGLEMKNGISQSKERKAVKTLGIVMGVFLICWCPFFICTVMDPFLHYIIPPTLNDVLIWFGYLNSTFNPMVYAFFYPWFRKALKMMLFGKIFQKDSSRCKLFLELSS
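Test system: RD-HGA16 (CHO) cells co-expressing Gα16 and hTAAR1 | Doses: Single dose, 3 µM | Schedule: 17-24 h seeding, 75 min 37 °C dye, 30 min RT | Evaluation: % activation from peak over basal fluorescence ratio, DMSO-to-PEA scaled | Technique: Kinetic Fluo-8 calcium fluorescence | Benchmarks: Low control DMSO, high control PEA (EC100)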
TAAR1 antag: antagonists of human TAAR1; CHO RD-HGA16 TAAR1, Fluo-8 calcium fluorescence, antagonist; Q96RJ0; 360,000 tested, 1.5% active; AID 624466; inhibition, % at 3 µM;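 active = inhibition above a per-plate cutoff, the mean inhibition of test compounds on that plate plus 3 SD, cut at about 49% in these data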
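Test system: CHO RD-HGA16 cells bearing hTAAR1 | Reagent: β-PEA, EC80 | Compound dosing: 3 µM, single point | Schedule: Dye loading 75 min at 37 °C, then 30 min room temperature | Signal: Calcium fluorescence with Fluo-8 | Evaluation: Percent inhibition of PEA-evoked calcium signal, max/basal emission ratio | Control set: DMSO-only wells and EC80 β-PEA-stimulated wells | Repeats: Singlicate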
OX1R antag-1: blocks the human orexin 1 receptor; AID 434989; O43613; CHO/OX1R cells, Fluo-8 calcium fluorescence, orexin A; 330,000 tested, 0.43% active; inhibition, % at 5 µM;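 active = inhibition above its plate's threshold, mean inhibition of all tested compounds on the plate plus 3 SD, cut at about 37% in these data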
CHO parental Ca: signal in parental CHO cells, OX1R antagonist counter-screen; AID 463079; parental CHO-K1, ATP-induced calcium, Fluo-8 fluorescence; inhibition, % at 5.6 µM; 330,000 tested, 0.63% active;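 active = inhibition above that plate's mean sample inhibition plus 3 SD, cut at about 26% in these data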
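Test system: untransfected parental CHO cell line; also added: ATP stimulus; dosing: 5.6 µM, single dose; signal: calcium-sensitive Fluo-8 fluorescence; measure: percent inhibition of ATP-evoked calcium rise, normalized to controls; benchmarks: low control ATP plus DMSO, high control DMSO only; replication: one well per compound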
OX1R antag-2: antagonists of human orexin 1 receptor (OX1R). OX1R-expressing cells, FRET antagonist read-out. inhibition, % at 6.6 µM. AID 485270. 330,000 tested, 1.8% active; in the data active = inhibition mostly above about 38%, no sharp cut-off; inactive = mostly below about 40%
Hits are given with their value; – = inactive; · = no result shown. Sampled rows, rich in hits. Any-hit rate of the full collection: about 3.9%.

SMILES | TAAR1 ag | TAAR1 antag | OX1R antag-1 | CHO parental Ca | OX1R antag-2
COCc1cc(N2CCN(C(=O)OC(C)(C)C)C[C@H]2C)ccc1Br | – | – | · | · | ·
Cc1cc(C)cc(Nc2ccc3nonc3c2[N+](=O)[O-])c1 | – | – | – | – | –
CSc1nnc(-c2cc(Br)ccc2N=Cc2c(C)[nH]n(-c3ccccc3)c2=O)c(=O)[nH]1 | – | – | – | – | 48
FC(F)C(F)(F)C(F)(F)C(F)(F)c1cc(-c2ccccc2)n[nH]1 | – | – | 53 | 87 | 42
N#CC(c1ccc(F)cc1)c1ccc(C(=O)c2ccc(F)cc2)cc1 (centres undefined) | – | 56 | – | – | –
COc1ccc(CCNC(=O)CN2C(=O)NC(c3ccccc3)(c3ccccc3)C2=O)cc1 | – | – | – | – | 36
Cc1cc(-c2cc(NC(=O)Cc3c[nH]c4ccccc34)ccc2N(C)c2cccnc2)ccc1F | – | – | · | · | ·
O=C(Nc1nc2c(s1)COc1ccccc1-2)c1cccs1 | – | – | – | – | 56
NC(=O)CSc1nnc(-c2ccc([N+](=O)[O-])cc2)o1 | – | – | – | – | 55
O=S(=O)(c1ccc(N2CCN(c3ccc(F)cc3)CC2)cc1)N1CCCC1 | – | – | – | – | –
CCN1C(=O)c2ccc(C(=O)Nc3ccc(O)cc3C)cc2C1=O | – | – | – | – | –
CCc1c(N)nc(N)nc1Nc1ccc(C)c(C)c1 | – | – | · | · | ·
O=C(O)c1cc(-c2ccccc2Cl)n(-c2cccc(Cl)c2)n1 | – | – | – | – | 37
Cc1cc(-c2ccco2)c(C#N)c2nc3ccccc3n12 | – | – | – | – | 100
Clc1c(Cl)c(Cl)c2n[nH]nc2c1Cl | – | – | – | – | –
O=C(Nc1ccccc1Cl)c1cc(C2CCCCN2C(=O)CCCc2ccccc2)on1 (centres undefined) | – | – | · | · | ·
NC(c1csc(Nc2cc(NCCCO)ncn2)n1)c1ccccc1Cl (centres undefined) | – | – | · | · | ·
COc1ccccc1CCn1cnc(-c2ccc(OC)c(OC)c2)c1C(C)C | 42 | – | · | · | ·
CN1c2ccsc2/C(=N/Nc2ccc(F)cc2)CS1(=O)=O | 44 | – | – | – | –
CC1CN(C(=O)c2cc([N+](=O)[O-])cc([N+](=O)[O-])c2)CC(C)O1 (centres undefined) | – | – | – | – | 62
O=C(NC(N1CCOCC1)C(Cl)(Cl)Cl)c1ccccc1Cl (centres undefined) | – | – | – | – | –
CN(CCOc1ccccc1)C(=O)c1cc([N+](=O)[O-])cc([N+](=O)[O-])c1 | – | – | – | – | 38
O=C(NC(=O)c1cnccc1C(F)(F)F)Nc1ccccc1 | – | – | – | – | –
CCOc1ccccc1C1C2C(=O)N(c3ccccc3)C(=O)C2ON1c1ccccc1 (centres undefined) | – | 50 | – | – | –
O=S(=O)(c1ccc(N2CCCC2)cc1)C(F)(F)F | – | – | – | 40 | –
SMILES | TAAR1 ag | TAAR1 antag | OX1R antag-1 | CHO parental Ca | OX1R antag-2
O=[N+]([O-])c1ccc(S(=O)(=O)N2CCN(c3ccc(N4CCOCC4)nn3)CC2)cc1 | – | – | – | – | 46
COc1cccc(CNC(=O)CN(c2cc(C)cc(C)c2)S(=O)(=O)c2c(C)noc2C)c1 | – | – | – | – | 46
Cc1ccc(C)c(C(=O)COC(=O)c2n[nH]c3ccccc23)c1 | – | – | – | – | 36
COCCCNC(=O)N1c2ccccc2Sc2ccccc21 | – | – | – | – | –
CCc1nnc(NC(=O)c2cc3ccccc3oc2=O)s1 | – | – | – | – | 77
CCOC(=O)C1=C(C)N2C(=C(C#N)[C@@H]1c1ccc(C(=O)OC)cc1)SC[C@@]2(O)C(C)(C)C | – | – | – | – | 53
O=C1N[C@@H](c2ccccc2)COC(=O)[C@@H](Cc2ccc(F)cc2)CC/C=C/C[C@@H]1CC(=O)N(CCO)Cc1ccccc1 | – | – | – | – | –
COc1cccc(CNC(=O)[C@@H]2CCCN2C(=O)[C@H]2CCCCN2C(=O)OC(C)(C)C)c1 | – | – | · | · | ·
O=C(NCCc1ccccc1)C(=O)NCCC1CCCCN1S(=O)(=O)c1ccccc1 (centres undefined) | – | – | – | – | –
N=c1n(CCN2CCCCC2)c2ccccc2n1CC(=O)c1cccc([N+](=O)[O-])c1 | – | – | – | – | –
O=C(NCCN1CCN(c2ccccc2)CC1)Nc1ccc(Cl)cc1 | – | – | – | – | –
Cc1ccc(C)c(N2CCN(C(=O)C3CCN(S(=O)(=O)c4cccc5nsnc45)CC3)CC2)c1 | – | 54 | – | – | –
C#Cc1ccc(NC(=O)C2(C)CCN2C(=O)Cc2ccc(C(C)C)cc2)cc1 (centres undefined) | – | – | · | · | ·
COc1ccnc(Oc2ccccc2)c1C(=O)N/C=N/OCc1ccc(F)cc1Cl | – | 61 | – | – | –
O=C(CN1CCN(S(=O)(=O)c2ccccc2)CC1)Nc1ccc(Cl)c([N+](=O)[O-])c1 | – | – | – | – | –
COc1cc(CCCN2CCNC[C@@H]2c2ccccc2)cc(OC)c1OC | – | – | – | – | –
CC(C)NC(=O)C1(C)CSCC(=O)N1CCCN1CCOCC1 (centres undefined) | – | – | · | · | ·
COc1ccccc1NC(=O)N(Cc1cc2cc(OC)c(OC)cc2[nH]c1=O)CC1CCCO1 (centres undefined) | – | – | – | – | –
CCCCCCCC/C=C\CCCCCCCC(=O)NCCc1ccc(O)c(O)c1 | – | – | – | 36 | –
O=C(Nc1nnc(C2=COCCO2)o1)c1ccc(Cl)cc1 | – | – | – | – | –
CC(C)(C)NC(=O)C(c1cccc2ccccc12)n1c(=O)c(-c2cc3ccccc3[nH]2)nc2ccccc21 (centres undefined) | – | – | · | · | ·
O=C(Nc1ccncc1)Nc1cccc(C(F)(F)F)c1 | – | – | – | – | –
COC(=O)c1ccc(Oc2nc(Nc3ccc(C)c(C)c3)nc(N(C)C)n2)cc1 | – | – | – | – | 39
Cc1ccc(C)c(NC(=O)N2CCCCCC2)c1 | – | – | – | – | –
CCn1c(CC(=O)Nc2ccccc2F)nnc1SCC(=O)NC1=NCCS1 | – | – | · | · | ·
SMILES | TAAR1 ag | TAAR1 antag | OX1R antag-1 | CHO parental Ca | OX1R antag-2
COc1ccc(CCNC(=O)N2c3ccccc3Sc3ccccc32)cc1 | – | – | – | 36 | –
CCN(CC)S(=O)(=O)c1ccc(NC(=O)Nc2cccc(C(F)(F)F)c2)cc1 | – | – | – | 34.9 | –
c1ccc2c(-c3cncc4ccccc34)cncc2c1 | – | – | – | – | –
COc1ccccc1/C=C/C(=O)NCC(=O)N/N=C/c1ccccc1 | 38 | – | – | – | –
COc1cccc(-c2cc(C(=O)NCCCn3ccnc3)c3ccccc3n2)c1 | – | – | – | – | –
COc1ccc(C(N)c2csc(Nc3ncccn3)n2)cc1 (centres undefined) | – | – | · | · | ·
Cc1cc2c(N=O)c(NO)ccc2[nH]1 | · | · | – | – | 62
COc1ccc(OCC(=O)Nc2cc(S(=O)(=O)N3CCCC3)ccc2Cl)cc1 | 39.1 | 61.4 | · | · | ·
O=C(NCCc1ccccn1)c1c(-c2ccccc2)sc2ccccc12 | – | – | – | – | –

Screens deposited in PubChem BioAssay by The Scripps Research Institute Molecular Screening Center.
